MIC data for 3 compounds are collected here from ChEMBL document CHEMBL1212742 (2010).

The structures appear in SMILES notation. Values after ≈ are worked out from the molar mass of the structure shown.

Holding throughout (format): functional
The test system of experiment [1] is Mycobacterium tuberculosis. Briefly: Antimicrobial activity against wild type Mycobacterium tuberculosis 8C6 after 4 weeks by Bactec 460TB method. The settings on record: 8C6, 672 h.
Experiment [2] has as its system Mycobacterium tuberculosis. The experiment is described as follows: Antimicrobial activity against wild type Mycobacterium tuberculosis 8C6 after 4 weeks by 7H agar proportion method. In outline: (§1)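 EMB MIC by 7H10 agar proportion for clones selected from M. tuberculosis strain 210. About 10^9 cells from liquid culture (OD600 ~1.5, resuspended in 7H9) were plated on 7H10 with EMB at 8, 16 or 32 µg/ml final, incubated 37°C for 4 weeks. Colonies were subcultured in EMB-free 7H9 before testing, and embCAB was genotyped.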

Experiment [3] deals with Mycobacterium tuberculosis. Briefly: Antimicrobial activity against wild type Mycobacterium tuberculosis 8C3 after 4 weeks by Bactec 460TB method. The settings on record: 8C3, 672 h.
The subject of experiment [4] is Mycobacterium tuberculosis. Briefly: Antimicrobial activity against wild type Mycobacterium tuberculosis 8C2 after 4 weeks by Bactec 460TB method. The note with it: 8C2, 672 h. In outline:
(§2)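 EMB MIC by radiometric Bactec 460TB liquid method for clones from strain 210. The clones were selected on 7H10 containing 8, 16 or 32 µg/ml EMB final (~10^9 cells plated, 37°C, 4 weeks), then subcultured in 7H9 without EMB before MIC testing. embCAB was genotyped.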

The test system of experiment [5] is Mycobacterium tuberculosis. The experiment is described as follows: Antimicrobial activity against wild type Mycobacterium tuberculosis 8C2 after 4 weeks by 7H agar proportion method. In outline:
as §1

Experiment [6] concerns Mycobacterium tuberculosis. Briefly: Antimicrobial activity against wild type Mycobacterium tuberculosis 8C1 after 4 weeks by Bactec 460TB method. The note with it: 8C1, 672 h. In outline: as §2
For experiment [7], the system named is Mycobacterium tuberculosis. The experiment is described as follows: Antimicrobial activity against wild type Mycobacterium tuberculosis 8C1 after 4 weeks by 7H agar proportion method. In outline:
as §1

In experiment [8] the test system is Mycobacterium tuberculosis. Briefly: Antimicrobial activity against wild type Mycobacterium tuberculosis 210 after 4 weeks by Bactec 460TB method. The note with it: Mycobacterium tuberculosis, 210, 672 h. In outline:
(§3)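 Parental M. tuberculosis strain 210 with no EMB exposure. EMB MIC determined in parallel by 7H10 agar proportion and radiometric Bactec 460TB.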

The test system of experiment [9] is Mycobacterium tuberculosis. Briefly: Antimicrobial activity against wild type Mycobacterium tuberculosis 210 after 4 weeks by 7H agar proportion method. Summed up: as §3
The test system of experiment [10] is Mycobacterium tuberculosis. Briefly: Antimicrobial activity against wild type Mycobacterium tuberculosis 16C10 after 4 weeks by 7H agar proportion method. In outline:
as §1

For experiment [11], the system named is Mycobacterium tuberculosis. The experiment is described as follows: Antimicrobial activity against wild type Mycobacterium tuberculosis 16C10 after 4 weeks by Bactec 460TB method. The note with it: 16C10, 672 h. In outline:
as §2

In experiment [12] the test system is Mycobacterium tuberculosis. The experiment is described as follows: Antimicrobial activity against wild type Mycobacterium tuberculosis 16C12 after 4 weeks by 7H agar proportion method. Summed up: as §1
For experiment [13], the system named is Mycobacterium tuberculosis. Briefly: Antimicrobial activity against wild type Mycobacterium tuberculosis 16C12 assessed as inhibition of growth after 4 weeks by Bactec 460TB method. The note with it: 16C12, 672 h. Summed up: as §2
Experiment [14] concerns Mycobacterium tuberculosis. The experiment is described as follows: Antimicrobial activity against wild type Mycobacterium tuberculosis 210 after 4 weeks. The settings on record: Mycobacterium tuberculosis, 210, 672 h. Summed up: (§4)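 Isogenic embB mutants made by allelic exchange in strain 210. PCR-built fragments carried the codon of interest; double-crossover colonies were screened by molecular beacon assay and confirmed by direct embB sequencing. MICs of EMB, INH and RIF were determined by radiometric Bactec 460TB and 7H10 agar proportion, alongside parent 210.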

Experiment [15] concerns Mycobacterium tuberculosis. Briefly: Antimicrobial activity against wild type Mycobacterium tuberculosis NJT210CGG-CAG after 4 weeks. The settings on record: 672 h. Summed up:
as §4

Usually MIC stands for the smallest concentration in the dilution series that meets the test's criterion for growth inhibition. Take `CC[C@@H](CO)NCCN[C@@H](CC)CO` [ETHAMBUTOL]: the MIC in [1] was 2 µg/mL (≈ 9.79 µM); in experiment [2], 4 µg/mL (≈ 19.6 µM); in experiment [3], 4 µg/mL (≈ 19.6 µM); in experiment [4] it was 4 µg/mL (≈ 19.6 µM); in [5], 8 µg/mL (≈ 39.2 µM); in experiment [6], 2 µg/mL (≈ 9.79 µM). Further, the minimum inhibitory concentration (MIC) in [7] was found to be 6 µg/mL (≈ 29.4 µM); in [8] it was 2 µg/mL (≈ 9.79 µM); in [9] it was 2 µg/mL (≈ 9.79 µM); in experiment [10], 6 µg/mL (≈ 29.4 µM); in experiment [11] it was 2 µg/mL (≈ 9.79 µM); in experiment [12], 8 µg/mL (≈ 39.2 µM). The MIC came out at 3 µg/mL (≈ 14.7 µM) in experiment [13], 2 µg/mL (≈ 9.79 µM) in experiment [14] and 2 µg/mL (≈ 9.79 µM) in [15].
As to `NNC(=O)c1ccncc1` [ISONIAZID], the MIC in [14] and in [15] was 0.05 µg/mL (≈ 0.365 µM) throughout.
With `CO[C@H]1/C=C/O[C@@]2(C)Oc3c(C)c(O)c4c(O)c(c(/C=N/N5CCN(C)CC5)c(O)c4c3C2=O)NC(=O)/C(C)=C\C=C\[C@H](C)[C@H](O)[C@@H](C)[C@@H](O)[C@@H](C)[C@H](OC(C)=O)[C@@H]1C` [RIFAMPIN], the MIC in experiment [14] and in experiment [15] was 0.05 µg/mL (≈ 0.0608 µM) in each case.
